# Measured values of several laboratories.
# Compare with care: the assays were run in different laboratories.
# CDK2 with cyclin E: Cyclin-dependent kinase 2, with cyclin E (CDK2, Homo sapiens, UniProt P24941)
# CDK2: Cyclin-dependent kinase 2 (CDK2, Homo sapiens, UniProt P24941)
# CDK2 with cyclin A: Cyclin-dependent kinase 2, with cyclin A (CDK2, Homo sapiens, UniProt P24941)
Structure (SMILES),target,read-out,action,technique,concentration,measurement,value
Cc1ccc(NC(=O)c2ccc(C)c(C(F)(F)F)c2)cc1C#Cc1nn(C2CCC(O)CC2)c2ncnc(N)c12 (stereo not drawn),CDK2 with cyclin E,cell-free assay,,,10 µM,remaining signal,102%
Cc1sc(C(=O)NC2COC2)cc1-n1cc(NC(=O)Nc2c(F)cccc2Cl)cn1,"Cyclin-dependent kinase 2, with cyclin O (CDK2, Homo sapiens, UniProt P24941)",enzyme activity,inhibitor,,10 µM,remaining activity,105%
Cn1c2c(Cl)c(Cl)ccc2c2cc[nH]c(=O)c21,CDK2,thermal stability,,DSF,10 µM,ΔTm,0.6 °C
C[C@H](c1ccnc(Nc2nc3ccc(-c4cc(N(C)C)ncn4)cc3[nH]2)c1)N1CCN(C(=O)CC(F)(F)F)CC1,CDK2,cell-free assay,,competition with immobilised ligand,0.1 µM,remaining binding,100%
Cc1cc(NC(=O)c2cccc3cc(-c4cccc5[nH]nc(N)c45)ccc23)ccc1F,CDK2 with cyclin E,enzyme activity,inhibitor,,0.1 µM,activity vs control,103%
CCC1(CC)NC(=O)c2c(c3ccc(Cl)c(Cl)c3n2C)C1C#N (stereo not drawn),CDK2,thermal stability,,DSF,10 µM,ΔTm,-0.4 °C
Cc1cc(-n2nc(Cc3cc(F)cc(C(F)(F)F)c3)nc2C)ccc1C(N)=O,CDK2,cell-free assay,,competition with immobilised ligand,1 µM,remaining binding,100%
CC(C)[C@H](CO)Nc1nc(Nc2cccc(Cl)c2)c2ncn(C(C)C)c2n1,CDK2 with cyclin A,cell-free assay,,,0.5 µM,remaining signal,6.91%
CC(C)(O)[C@H]1CC[C@H](Nc2ccc3ncc(-c4cccc(C(F)(F)F)c4)n3n2)CC1,"Cyclin-dependent kinase 2, with cyclin A1 (CDK2, Homo sapiens, UniProt P24941)",enzyme activity,inhibitor,,1 µM,remaining activity,78.5%
FC(F)(F)Oc1cccc(-c2cnc3ccc(-c4ccncc4)nn23)c1,CDK2 with cyclin A,enzyme activity,inhibitor,radiometric,1 µM,activity vs control,26%
O=C(Nc1cnn(-c2csc(C(=O)NC3COC3)c2)c1)Nc1ccccc1Cl,CDK2 with cyclin A,enzyme activity,inhibitor,,5 µM,remaining activity,93.6%
O=C1Cc2c([nH]c3ccc(Br)cc23)-c2ccccc2N1,CDK2 with cyclin E,cell-free assay,,,0.5 µM,remaining signal,51.9%
NS(=O)(=O)c1cc(NC(=O)Cc2ccccc2)ccc1Oc1cccc(Cl)c1,CDK2,cell-free assay,,competition with immobilised ligand,1 µM,remaining binding,100%
COc1cc2c(cc1OC)-c1[nH]nc(Nc3cccc(F)c3)c1C2,CDK2 with cyclin E,cell-free assay,,,0.5 µM,remaining signal,88.6%
CS(=O)(=O)c1cc(C2(NC(=O)c3cncc4c3cnn4-c3ccc(F)cc3)CC2)ccn1,CDK2,cell-free assay,,competition with immobilised ligand,1 µM,remaining binding,94%
CN1CCC2(CC1)NC(=O)c1c(c3ccc(Cl)c(Cl)c3n1C)C2C#N (racemic),CDK2,thermal stability,,DSF,10 µM,ΔTm,0.1 °C
O=C(Nc1cnn(-c2csc(C(=O)NC3COC3)c2)c1)Nc1c(F)cccc1Cl,"Cyclin-dependent kinase 2, with cyclin E2 (CDK2, Homo sapiens, UniProt P24941)",enzyme activity,inhibitor,,5 µM,remaining activity,98.9%
Cn1c2c(c3ccccc31)C(C#N)C(C)(C)NC2=O (stereo not drawn),CDK2,thermal stability,,DSF,10 µM,ΔTm,-0.1 °C
O=C(N[C@H]1CCCCC/C=C\C2C[C@@]2(C(=O)O)NC(=O)[C@@H]2C[C@@H](Oc3ccncc3)CN2C1=O)OC1CCCC1 (stereo partly drawn),CDK2,binding,,competition with immobilised ligand,1 µM,remaining binding,87%
COc1cc(/C=C/C(=O)CC(=O)/C=C/c2ccc(O)c(OC)c2)ccc1O,CDK2 with cyclin A,enzyme activity,inhibitor,,1 µM,activity vs control,107%
O=C1Nc2ccc(Cl)cc2C1=Cc1cc(Cl)c(O)c(Cl)c1,CDK2 with cyclin E,cell-free assay,,,0.5 µM,remaining signal,90%
CC(C)c1ccc(NC(=O)c2cccs2)c(-c2nc3ccccc3[nH]c2=O)c1,CDK2 with cyclin E,enzyme activity,inhibitor,,1 µM,activity vs control,98%
CSc1cccnc1N1CCN(Cc2nc3ccccc3[nH]2)CC1,CDK2,cell-free assay,,competition with immobilised ligand,1 µM,remaining binding,95%
O=C1NC(=O)c2cc(Nc3ccc(F)cc3)c(Nc3ccc(F)cc3)cc21,CDK2 with cyclin E,cell-free assay,,,0.5 µM,remaining signal,94.3%
Cn1c2c(c3ccc(Cl)c(Cl)c31)C(C#N)C(C)(C)NC2=O (stereo not drawn),CDK2,thermal stability,,DSF,10 µM,ΔTm,0.5 °C
O=C(Nc1cccnn1)N1CC(C/C=C/c2cncc(Oc3ccc(C(F)(F)F)cn3)n2)C1,CDK2,cell-free assay,,competition with immobilised ligand,1 µM,remaining binding,100%
N#CC1c2c([nH]c3c(Cl)c(Cl)ccc23)C(=O)NC12CCCCC2 (racemic),CDK2,thermal stability,,DSF,10 µM,ΔTm,-0.6 °C
CS(=O)(=O)CCNCc1ccc(-c2ccc3ncnc(Nc4ccc(OCc5cccc(F)c5)c(Cl)c4)c3c2)o1,CDK2 with cyclin E,cell-free assay,,,0.5 µM,remaining signal,98.8%
CC1(C)NC(=O)c2[nH]c3c(Cl)c(Cl)ccc3c2C1C#N (stereo not drawn),CDK2,thermal stability,,DSF,10 µM,ΔTm,-0.3 °C
N#Cc1c(NC(=O)c2cccc3ccccc23)sc2c1CCCC2,CDK2 with cyclin A,cell-free assay,,,0.5 µM,remaining signal,100%
Cc1nc(N2CC[C@@H](O)C2)ncc1-c1cc(C(F)(F)F)cc2[nH]ncc12,CDK2,binding,,competition with immobilised ligand,1 µM,remaining binding,94%
COc1cc(OC)c(C=C2C(O)=Nc3ccccc32)c(OC)c1,CDK2 with cyclin A,cell-free assay,,,0.5 µM,remaining signal,96.3%
Cc1ccc(C(=O)NCc2ccsc2)cc1C#Cc1cn(C(C)C)c2ncnc(N)c12,CDK2 with cyclin A,enzyme activity,inhibitor,,1 µM,activity vs control,94%
